Measurements taken from paper PMC4091826 (Molecular Biology of the Cell, 2014).
No end group written: not given here.

Key:
[1] = system: human mtHsp70; details: ref Goswami et al., 2010; cited from earlier work
[2] = system: human mtHsp70; details: versus wild type; ref Goswami et al., 2010; cited from earlier work
[3] = system: human mtHsp70; experiment: Stimulation of ATPase activity by P5 peptide, human mtHsp70; assay type: biochemical; details: 250-fold molar excess of P5; Figure 1D
How it was run: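 Human mtHsp70[ATP] complexes were formed by incubating 100 μg protein with 50 μM ATP and 25 μCi [γ-32P]ATP on ice for 3 min in buffer A (25 mM HEPES-KOH pH 7.5, 100 mM KCl, 10 mM Mg(OAc)2). Complexes were isolated by Sephadex G50 (1 μM protein) and snap-frozen. Single-turnover hydrolysis was run at 25°C in buffer A, either alone (basal) or with P5 peptide.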

[4] = system: human mtHsp70; experiment: Single-turnover basal ATPase assay, human mtHsp70; assay type: biochemical; details: 25°C, buffer A, versus wild type, Figure 1C
How it was run: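 Purified protein (100 μg) was loaded on ice for 3 min with 50 μM ATP and 25 μCi [γ-32P]ATP in buffer A (25 mM HEPES-KOH pH 7.5, 100 mM KCl, 10 mM Mg(OAc)2). Complexes were isolated immediately on Sephadex G50 and frozen in liquid nitrogen; they contained 1 μM protein. Hydrolysis was then run at 25°C in buffer alone, without stimulators.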

[5] = system: Hsp60; experiment: Hsp60 precursor accumulation assay; assay type: cell-based, S. cerevisiae; details: shift to 37°C for 2 h, immunoblot; Figure 6B
How it was run: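 Yeast strains were grown in YPD at 28°C to early log phase, then shifted to 37°C for 2 h. Cells equivalent to 2 OD A600 were taken before and after the shift and lysed in 0.1 N NaOH. Whole-cell extracts were run on SDS–PAGE and immunoblotted for Hsp60 to detect its precursor (p) and mature (m) forms.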

[6] = system: Ssc1; experiment: ATP-induced substrate release by fluorescence anisotropy, Ssc1; assay type: biochemical, S. cerevisiae; details: 2.5 mM ATP, 5 μM Ssc1[F-P5], anisotropy decrease up to 5 min
[7] = system: mitochondrial mass; experiment: Mitochondrial mass estimation by 10-N-nonyl acridine orange flow cytometry; assay type: cell-based, S. cerevisiae; details: in comparison to wild type; Figure 6E
How it was run: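 Per strain, cells equal to 0.2 OD at A600 were stained with 10-N-nonyl acridine orange, a cardiolipin-binding dye, and analysed by flow cytometry to estimate total mitochondrial mass.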

[8] = system: Tim44; experiment: Coimmunoprecipitation of Ssc1 with Tim44; assay type: binding, S. cerevisiae; details: mitochondrial lysates, anti-Ssc1, presence or absence of 1 mM ATP; Figure 6A
[9] = system: fluorescein-labeled P5 peptide (F-P5); experiment: Fluorescence anisotropy equilibrium binding of F-P5 peptide to Ssc1 proteins; details: F-P5, versus wild type
[10] = system: Ssc1; experiment: Single-turnover basal ATPase assay, Ssc1; assay type: biochemical, S. cerevisiae; details: 25°C, buffer A, versus wild type
[11] = system: Ssc1; experiment: Limited proteolytic cleavage by trypsin; assay type: biochemical, S. cerevisiae; details: 1:100 (wt/wt) trypsin, 25°C, SDS-PAGE
[12] = system: yeast cells; experiment: Growth phenotype; assay type: cell-based, S. cerevisiae; details: minimal medium or 5-FOA medium, serial dilutions
[13] = system: Cytb2(47)-DHFR; experiment: In vitro import kinetics of Cytb2; assay type: biochemical, S. cerevisiae; details: isolated mitochondria, 37°C preincubation; Figure 6, C and D
How it was run: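 Saturating purified precursor plus 8 mM each ATP and NADH added. Time points stopped with valinomycin, then proteinase K (quenched with PMSF). Anti-DHFR immunoblot; intermediate form plotted over time, maximum wild-type import set as 100%.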

[14] = target: T1, Ssc1 E467A, hexahistidine-tagged, purified (S. cerevisiae, UniProt P0CS90 24-654, E467A); experiment: fluorescence polarisation
[15] = target: T2, Ssc1 (yeast mtHsp70), wild type, hexahistidine-tagged, purified (S. cerevisiae, UniProt P0CS90 24-654); experiment: fluorescence polarisation
[16] = target: Ssc1 D411R, purified (S. cerevisiae, UniProt P0CS90 24-654, D411R); experiment: fluorescence polarisation
[17] = target: Ssc1 E467A-D411R, purified (S. cerevisiae, UniProt P0CS90 24-654, D411R | E467A); experiment: fluorescence polarisation
[18] = target: T1, Ssc1 E467A, hexahistidine-tagged, …; experiment: fluorescence polarisation; remark: listed apart in the source
[19] = target: T2, Ssc1 (yeast mtHsp70), wild type, …; experiment: fluorescence polarisation; remark: listed apart in the source
[20] = target: human mtHsp70, wild type, hexahistidine-tagged, purified (human, UniProt P38646 47-679); experiment: fluorescence polarisation
Chain of human mtHsp70, wild type, hexahistidine-tagged, purified (P38646 47-679): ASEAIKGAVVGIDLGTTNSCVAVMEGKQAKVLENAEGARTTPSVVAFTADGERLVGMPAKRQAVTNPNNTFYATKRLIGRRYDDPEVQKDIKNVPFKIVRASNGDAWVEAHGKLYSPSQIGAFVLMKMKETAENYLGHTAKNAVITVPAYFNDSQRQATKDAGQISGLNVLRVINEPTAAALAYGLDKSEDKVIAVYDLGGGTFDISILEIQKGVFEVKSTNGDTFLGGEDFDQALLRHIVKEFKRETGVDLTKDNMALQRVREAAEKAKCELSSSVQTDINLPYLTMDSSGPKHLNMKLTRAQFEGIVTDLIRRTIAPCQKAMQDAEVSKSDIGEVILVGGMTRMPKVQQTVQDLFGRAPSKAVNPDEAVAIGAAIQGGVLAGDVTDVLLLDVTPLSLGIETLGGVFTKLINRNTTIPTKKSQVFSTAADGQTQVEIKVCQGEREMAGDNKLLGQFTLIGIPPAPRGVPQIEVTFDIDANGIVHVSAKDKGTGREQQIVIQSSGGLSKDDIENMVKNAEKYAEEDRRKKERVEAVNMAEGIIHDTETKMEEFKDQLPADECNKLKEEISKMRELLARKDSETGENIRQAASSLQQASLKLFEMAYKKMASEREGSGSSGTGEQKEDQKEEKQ

[21] = target: T1, Ssc1 E467A, hexahistidine-tagged, …; experiment: fluorescence polarisation; remark: listed apart in the source
[22] = target: T2, Ssc1 (yeast mtHsp70), wild type, …; experiment: fluorescence polarisation; remark: listed apart in the source
Target sequence in this assay (P0CS90 24-654): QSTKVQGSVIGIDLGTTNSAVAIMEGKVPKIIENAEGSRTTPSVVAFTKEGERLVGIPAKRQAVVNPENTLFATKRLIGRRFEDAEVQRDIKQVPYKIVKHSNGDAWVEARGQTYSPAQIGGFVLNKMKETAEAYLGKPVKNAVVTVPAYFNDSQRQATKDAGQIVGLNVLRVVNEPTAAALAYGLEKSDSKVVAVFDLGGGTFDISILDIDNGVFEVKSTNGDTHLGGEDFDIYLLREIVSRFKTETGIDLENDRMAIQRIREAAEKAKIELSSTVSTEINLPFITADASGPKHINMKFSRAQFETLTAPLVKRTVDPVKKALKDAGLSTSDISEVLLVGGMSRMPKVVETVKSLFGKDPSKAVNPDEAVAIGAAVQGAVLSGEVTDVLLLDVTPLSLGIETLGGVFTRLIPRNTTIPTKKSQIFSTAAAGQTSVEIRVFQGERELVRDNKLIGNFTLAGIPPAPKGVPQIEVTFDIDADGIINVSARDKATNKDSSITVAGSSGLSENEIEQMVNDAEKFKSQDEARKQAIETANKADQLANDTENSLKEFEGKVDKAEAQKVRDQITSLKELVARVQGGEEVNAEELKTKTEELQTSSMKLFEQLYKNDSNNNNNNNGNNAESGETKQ

**Q.** For mtHsp70G489E, which “loss in stimulation of ATPase activity by peptide substrates” value [1] is on record?
**A.** 70%

**Q.** And the “elevated basal rate of ATP hydrolysis” value [2]?
**A.** fivefold elevated

**Q.** And the “stimulation of ATPase activity by P5 substrate peptide, in words” value [3]?
**A.** marked decrease in stimulation of ATPase activity by P5 substrate peptide

**Q.** With mtHsp70Q488A as the molecule, how does the “stimulation of ATPase activity by P5 substrate peptide, in words” value [3] read?
**A.** marked decrease in stimulation of ATPase activity by P5 substrate peptide

**Q.** What about the “fold enhancement in basal ATPase activity” value [4] of the same molecule?
**A.** 2.75 fold

B1: E467A (protein)
chain: QSTKVQGSVIGIDLGTTNSAVAIMEGKVPKIIENAEGSRTTPSVVAFTKEGERLVGIPAKRQAVVNPENTLFATKRLIGRRFEDAEVQRDIKQVPYKIVKHSNGDAWVEARGQTYSPAQIGGFVLNKMKETAEAYLGKPVKNAVVTVPAYFNDSQRQATKDAGQIVGLNVLRVVNEPTAAALAYGLEKSDSKVVAVFDLGGGTFDISILDIDNGVFEVKSTNGDTHLGGEDFDIYLLREIVSRFKTETGIDLENDRMAIQRIREAAEKAKIELSSTVSTEINLPFITADASGPKHINMKFSRAQFETLTAPLVKRTVDPVKKALKDAGLSTSDISEVLLVGGMSRMPKVVETVKSLFGKDPSKAVNPDEAVAIGAAVQGAVLSGEVTDVLLLDVTPLSLGIETLGGVFTRLIPRNTTIPTKKSQIFSTAAAGQTSVEIRVFQGARELVRDNKLIGNFTLAGIPPAPKGVPQIEVTFDIDADGIINVSARDKATNKDSSITVAGSSGLSENEIEQMVNDAEKFKSQDEARKQAIETANKADQLANDTENSLKEFEGKVDKAEAQKVRDQITSLKELVARVQGGEEVNAEELKTKTEELQTSSMKLFEQLYKNDSNNNNNNNGNNAESGETKQ
**Q.** Which “Hsp60 precursor accumulation, in words” value [5] does the source give for B1 here?
**A.** significant levels of Hsp60 precursor form as compared with wild type

**Q.** And the “substrate (peptide) release upon ATP addition” value [6]?
**A.** ~38%

**Q.** What about the “reduction in mitochondrial mass” value [7] of the same molecule?
**A.** 30%

**Q.** What about the “interaction with Tim44, in words” value [8] of the same molecule?
**A.** interacted negligibly with Tim44 even in the absence of ATP

**Q.** And the “fold reduced affinity for the substrate vs wild type” value [9]?
**A.** ~8.6 fold

**Q.** What about the “fold increase in basal ATPase activity” value [10] of the same molecule?
**A.** 4.85 fold

**Q.** What about the “trypsin cleavage pattern, in words” value [11] of the same molecule?
**A.** the 30-kDa bands were very unstable and rapidly degraded further into smaller-sized fragments

**Q.** And the “growth phenotype, in words” value [12]?
**A.** viable at 30 °C but displayed temperature sensitivity at 34 and 37 °C

**Q.** What about the “rate of precursor translocation into mitochondria, in words” value [13] of the same molecule?
**A.** impairment in translocation rate

B2: fluorescein-labeled P5 peptide (peptide)
peptide: CALLLSAPRR
modifications: also: fluorescein label, position not given here
**Q.** Which koff [14] does the source give for B2 here?
**A.** 0.0039 ± 0.000131 s⁻¹

**Q.** What about the koff [15] of the same molecule?
**A.** 0.0023 ± 3.47e-05 s⁻¹

**Q.** Does B2 bind [16]?
**A.** binds

**Q.** Does B2 bind [17]?
**A.** binds

**Q.** What about the kon [18] of the same molecule?
**A.** 3400 M⁻¹ s⁻¹

**Q.** And the kon [19]?
**A.** 14000 M⁻¹ s⁻¹

**Q.** Does B2 bind [20]?
**A.** binds

**Q.** And the Kd [21]?
**A.** 1750 ± 269 nM

**Q.** And the Kd [22]?
**A.** 200 ± 37 nM
